Assay outcomes deposited in PubChem BioAssay by Sanford-Burnham Center for Chemical Genomics.
Rows were chosen to be rich in hits. Some 1.7% of all compounds tested hit in one or more screens of this group.
DNMT1 inh = inhibitors of human DNMT1 | P26358 | DNMT1 molecular beacon, Hinp1I cleavage, fluorescence | inhibition (reported as % activation of signal), % at 10 µM | 360,000 tested, 0.83% active; in the data active means inhibition above about 50%
LMPTP inh = LMPTP (human) inhibition; P24666; inhibition, % at 20 µM; 360,000 tested, 0.22% active; recombinant LMPTP-A, OMFP fluorogenic substrate, fluorescence intensity;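 active means compounds that cut the enzyme signal by at least half of the control window in the single-dose screen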
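Test system: LMPTP-A phosphatase enzyme; input: 0.625 nM LMPTP-A final; reagent: OMFP substrate, 400 µM final; compound dosing: 20 µM single dose, 3% DMSO; incubation: 50 min dark incubation at room temperature; measured by: endpoint fluorescence intensity from OMFP dephosphorylation; measure: % inhibition relative to no-enzyme and uninhibited control wells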
SUMO1 PPI mod = modulators of human SUMO1-mediated protein-protein interactions | P63165 | SUMO1 binding to a labelled peptide, TR-FRET, 1 h | inhibition, % at 20 µM | 360,000 tested, 0.33% active; in the data active means inhibition above about 37%
Target sequence (P63165 whole entry, looked up): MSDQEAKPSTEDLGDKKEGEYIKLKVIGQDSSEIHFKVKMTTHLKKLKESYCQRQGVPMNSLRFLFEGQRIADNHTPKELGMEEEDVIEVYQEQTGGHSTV
Scp-1 inhibitor = inhibitors of human Scp-1 phosphatase. Q9GZU7. Recombinant Scp1, phosphopeptide, malachite green phosphate absorbance. inhibition, % at 20 µM. 340,000 tested, 0.88% active;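 active means inhibition above about 50% at 20 µM, limit read from the data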
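Material – SCP-1 phosphatase catalytic domain, residues 76-261 · Buffer or medium – Acidic Tris acetate buffer with magnesium and detergent · Also added – Phospho 17-mer peptide substrate · Compound – single 20 µM dose, 1% DMSO · Times – 45 min room-temperature reaction, 5 min colour, 30 min stabiliser · Technique – Phosphate-binding colour reagent, absorbance read at 630 nm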
STEP inh = blocks human striatal-enriched tyrosine phosphatase; 360,000 tested, 0.25% active; inhibition, % at 20 µM; recombinant STEP, OMFP fluorogenic substrate, fluorescence;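 active means inhibition at 20 µM, scaled per plate between control wells, above about 37%, limit read from the data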
Target sequence (P54829 whole entry, looked up): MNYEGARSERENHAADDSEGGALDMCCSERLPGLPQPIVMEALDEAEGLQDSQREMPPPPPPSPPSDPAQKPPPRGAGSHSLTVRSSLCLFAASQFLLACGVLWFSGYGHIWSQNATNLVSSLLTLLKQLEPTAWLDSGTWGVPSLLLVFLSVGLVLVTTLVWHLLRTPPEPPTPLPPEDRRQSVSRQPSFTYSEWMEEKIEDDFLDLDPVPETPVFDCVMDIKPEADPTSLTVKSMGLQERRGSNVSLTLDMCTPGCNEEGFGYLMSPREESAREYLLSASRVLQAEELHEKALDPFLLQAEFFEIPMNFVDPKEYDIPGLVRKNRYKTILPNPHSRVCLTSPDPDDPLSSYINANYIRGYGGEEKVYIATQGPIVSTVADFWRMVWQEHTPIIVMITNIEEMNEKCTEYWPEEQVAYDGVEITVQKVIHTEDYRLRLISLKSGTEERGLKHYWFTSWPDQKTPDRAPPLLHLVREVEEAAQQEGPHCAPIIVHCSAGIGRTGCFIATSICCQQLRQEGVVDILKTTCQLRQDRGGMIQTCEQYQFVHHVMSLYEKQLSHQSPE
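System: STEP phosphatase, cell-free reaction; Buffer or medium: Bis-Tris pH 6.0 buffer with DTT, detergent; Incubation: 20 min at room temperature, dark; Measured by: fluorescence, 480/540 nm.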
Scp1 confirm = Scp-1 (human) inhibition, single-dose confirmed; shares compounds with Scp-1 inhibitor; recombinant SCP-1 catalytic domain, phosphate release, malachite green absorbance; inhibition, % at 20 µM; 2,500 tested, 61% active
Scp-1 MG ctr = counter-screen for Scp-1 inhibitors: colorimetric interference | shares compounds with Scp-1 inhibitor | Colorimetric interference counterscreen, malachite green absorbance 630 nm | apparent inhibition (interference), % at 20 µM | 2,500 tested, under 10 active | AID 540313;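 further: compounds added after enzyme reaction finished so only phosphate colour detection is probed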
Scp1 DSF = validation of human Scp-1 inhibitors by thermal shift binding. shares compounds with Scp-1 inhibitor. Recombinant SCP1, Sypro Orange thermal shift Tm. thermal shift relative to vanadate control, % at 40 µM. 1,500 tested, 25% active. AID 540329;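 active means substances whose mean melting-temperature shift, as a percentage of the reference inhibitor's shift, reaches about 5.3%, limit read from the data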
DNMT1 confirm = DNMT1 inhibition confirmation, single concentration. inhibition, % at 10 µM. AID 602385. 2,300 tested, 8% active. DNMT1 molecular beacon HinP1I cleavage, fluorescence. shares compounds with DNMT1 inh;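 active means average inhibition of at least 30% in the single-concentration confirmation test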
DNMT1 interf = shows spectral interference in the DNMT1 beacon assay | AID 602387 | shares compounds with DNMT1 inh | activation (fluorescence interference), % at 10 µM | DNMT1 molecular beacon spectral interference counterscreen, fluorescence 485/520 | 2,300 tested, 1% active;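 active means activation of at least 30% at 10 µM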;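 further: DNMT1 catalytic domain with a HinP1I cleavage step and a FAM/dabcyl DNA beacon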
A number is an active result.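 How the source made its calls, unless noted: active means inhibition of at least 30% at 20 µM; inactive means the rest.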

Screening c1ccc(Cn2nnc3c(NCc4ccc5c(c4)OCO5)nc(C4CC4)nc32)cc1 returned DNMT1 inh inactive, LMPTP inh inactive, SUMO1 PPI mod inactive, Scp-1 inhibitor inactive and STEP inh inactive.
`O=C(Nc1ccc(Oc2ccccc2)nc1)C1CCCCN1Cc1ccco1` (centres undefined) gave DNMT1 inh inactive, LMPTP inh inactive, SUMO1 PPI mod inactive, Scp-1 inhibitor inactive and STEP inh inactive.
`C=CCSc1ncc(C(=O)OCC)c(N)n1` gave DNMT1 inh inactive, LMPTP inh inactive, SUMO1 PPI mod inactive, Scp-1 inhibitor inactive and STEP inh inactive.
`COc1ccc(S(=O)(=O)N2Cc3ccccc3CC2C(=O)O)cc1` (centres undefined) gave DNMT1 inh 60.4, LMPTP inh inactive, SUMO1 PPI mod inactive, Scp-1 inhibitor 74.6, STEP inh inactive, Scp1 confirm 64.5, Scp-1 MG ctr inactive, Scp1 DSF inactive, DNMT1 confirm inactive and DNMT1 interf inactive.
Screening O=C(Cn1c(=O)n(Cc2ccco2)c(=O)c2c3c(sc21)CCCCC3)c1ccccc1 returned DNMT1 inh 72, LMPTP inh inactive, SUMO1 PPI mod inactive, Scp-1 inhibitor 56, STEP inh inactive, Scp1 confirm inactive, Scp-1 MG ctr inactive, DNMT1 confirm inactive and DNMT1 interf inactive.
`Cc1ccc2nc(/C(C#N)=C/c3ccc(-c4cccc([N+](=O)[O-])c4)o3)[nH]c2c1` gave DNMT1 inh 83.1, LMPTP inh inactive, SUMO1 PPI mod inactive, Scp-1 inhibitor 90.2, STEP inh 93.6, Scp1 confirm 73.0, Scp-1 MG ctr inactive, Scp1 DSF 11.3, DNMT1 confirm inactive and DNMT1 interf inactive.
`O=C(Cn1ncc2c([nH]c3ccccc32)c1=O)N1CCOCC1` gave DNMT1 inh inactive, LMPTP inh inactive, SUMO1 PPI mod inactive, Scp-1 inhibitor inactive and STEP inh inactive.
`Cc1ccc(NC(=O)c2cc(-c3ccco3)nc3ccccc23)cc1S(=O)(=O)N1CCOCC1` gave DNMT1 inh 68.3, LMPTP inh inactive, SUMO1 PPI mod inactive, Scp-1 inhibitor 64.5, STEP inh inactive, Scp1 confirm 35.9, Scp-1 MG ctr inactive, Scp1 DSF 7.1, DNMT1 confirm inactive and DNMT1 interf inactive.
`CCOC(=O)Cc1csc(SCC(=O)Nc2sc3c(c2C(N)=O)CCC3)n1` gave DNMT1 inh 95, LMPTP inh inactive, SUMO1 PPI mod inactive, Scp-1 inhibitor 83, STEP inh inactive, Scp1 confirm 68, Scp-1 MG ctr inactive, Scp1 DSF 6.6, DNMT1 confirm inactive and DNMT1 interf inactive.
COCc1cc(C)n(CC(=O)N/N=C/c2ccc(-c3ccc(Cl)c(C(=O)O)c3)o2)c(=O)c1C#N was read as DNMT1 inh 58, LMPTP inh inactive, SUMO1 PPI mod inactive, Scp-1 inhibitor 66, STEP inh inactive, Scp1 confirm 63, Scp-1 MG ctr inactive, Scp1 DSF inactive, DNMT1 confirm inactive and DNMT1 interf inactive.
O=C(CSc1nnnn1-c1ccccc1)NC(=O)NCc1ccco1 was read as DNMT1 inh 68, LMPTP inh inactive, SUMO1 PPI mod inactive, Scp-1 inhibitor inactive, STEP inh inactive, DNMT1 confirm inactive and DNMT1 interf inactive.
CCOc1ccc(C(C)=O)cc1N1C(=O)C2C3C=CC(C3)C2C1=O (centres undefined) was read as DNMT1 inh 70.3, LMPTP inh inactive, SUMO1 PPI mod inactive, Scp-1 inhibitor 56.0, STEP inh inactive, Scp1 confirm 31.4, Scp-1 MG ctr inactive, Scp1 DSF inactive, DNMT1 confirm inactive and DNMT1 interf inactive.
`O=C(O)c1ccc(NC(C(=O)c2ccccc2)c2ccccc2)cc1` (centres undefined) gave DNMT1 inh inactive, LMPTP inh inactive, SUMO1 PPI mod inactive, Scp-1 inhibitor inactive and STEP inh inactive.
For CCOC(=O)N/N=C/c1cc(OC)c(O)c(OC)c1 the results were DNMT1 inh inactive, LMPTP inh inactive, SUMO1 PPI mod inactive, Scp-1 inhibitor inactive and STEP inh inactive.
`O=C(CCNS(=O)(=O)c1cccc(Cl)c1)OCC(=O)N1CCN(C(=O)c2ccco2)CC1` gave DNMT1 inh inactive, LMPTP inh inactive, SUMO1 PPI mod inactive, Scp-1 inhibitor inactive and STEP inh inactive.
For O=C(Nc1nccs1)c1cc(-c2ccco2)nc2ccccc12 the results were DNMT1 inh 55, LMPTP inh inactive, SUMO1 PPI mod inactive, Scp-1 inhibitor 50, STEP inh inactive, Scp1 confirm 60, Scp-1 MG ctr inactive, Scp1 DSF 8.6, DNMT1 confirm inactive and DNMT1 interf inactive.
COc1ccccc1C(=O)Nc1cccc2cccnc12 was read as DNMT1 inh inactive, LMPTP inh inactive, SUMO1 PPI mod inactive, Scp-1 inhibitor inactive and STEP inh inactive.
`CN(/N=C/c1cccnc1)C1=NS(=O)(=O)c2ccccc21` gave DNMT1 inh inactive, LMPTP inh inactive, SUMO1 PPI mod inactive, Scp-1 inhibitor inactive and STEP inh inactive.
Screening CC(=O)N1CCOc2ccc(S(=O)(=O)NC[C@H]3O[C@@H](n4ccc(=O)[nH]c4=O)[C@H](O)[C@@H]3O)cc21 returned DNMT1 inh inactive, LMPTP inh inactive, SUMO1 PPI mod inactive, Scp-1 inhibitor inactive, STEP inh inactive, Scp1 confirm inactive and Scp-1 MG ctr inactive.
For CCCc1c(C(=O)N/N=C/C(C)=C/c2ccccc2)nnn1-c1nonc1N the results were DNMT1 inh inactive, LMPTP inh inactive, SUMO1 PPI mod inactive, Scp-1 inhibitor inactive and STEP inh inactive.
For O=C(CCS(=O)(=O)c1ccc(Br)cc1)NC1CCCC1 the results were DNMT1 inh 56.2, LMPTP inh inactive, SUMO1 PPI mod inactive, Scp-1 inhibitor 75.0, STEP inh inactive, Scp1 confirm 61.6, Scp-1 MG ctr inactive, Scp1 DSF inactive, DNMT1 confirm inactive and DNMT1 interf inactive.
